PubChem BioAssay AID552 (SRMLSC, 2006)
In all, about 20,000 compounds went through this assay and about 10 (0.05%) were called active. Cut-off read from the data, not from the text of the source: active = inhibition above about 40%; inactive = the rest. The sample as a whole holds a higher share of actives than the screen did.

Assay: growth inhibitors of wild type E. coli, primary screen, strain BW25113 wild type, absorbance readout (AID 552);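 note: bacteria exposed to compound for 20 hours at 37 °C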
Details: OD600, at 10 µM, hits give high values
Summary of the method: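 Material: bacterial strain in a whole-cell growth screen; Amount: inoculum from a 1:1000 dilution of a 1.5 h subculture; Buffer or medium: LB plus kanamycin 50 µg/mL; Dosing: one dose, 10 µM final; Times: compound exposure of 20 h at 37 °C; Measured by: absorbance at 615 nm as a measure of bacterial growth.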

| SMILES | inhibition |
| --- | --- |
| COc1cc(-c2nc(S(=O)(=O)c3ccc(Cl)cc3)c(N(C)C)o2)cc(OC)c1OC | -0.36% (inactive) |
| CC(=O)Nc1ccc(S(=O)(=O)Nc2cccc(NC(=O)C(C)(C)C)c2)cc1 | -16.1% (inactive) |
| Cc1cc(C)nc(N2C(=O)CC(Cc3ccccc3)C2=O)n1 (centres undefined) | -9.77% (inactive) |
| CCCCn1c(CN2CCN(CCO)CC2)nc2ccccc21 | -3.29% (inactive) |
| O=C(O)Cc1ccc(NC(=O)c2cccs2)cc1 | -19.2% (inactive) |
| Cn1c(=O)c2c(ncn2CC(=O)N2CCN(c3ccccc3)CC2)n(C)c1=O | 0.27% (inactive) |
| Cc1nn(-c2ccccc2)c2[nH]c(C(F)(F)F)cc(=O)c12 | -5.63% (inactive) |
| COc1cc(NS(=O)(=O)c2ccccc2)ccc1-n1nc(C)cc1C | -15.6% (inactive) |
| O=C(COc1ccccc1F)NC1CC1 | -9.95% (inactive) |
| COC(=O)C1=C(C)Nc2ncnn2C1c1ccco1 (centres undefined) | -13.1% (inactive) |
| COc1ccc(CC(=O)Nc2c3c(nn2-c2cccc(Cl)c2)CS(=O)C3)cc1 (centres undefined) | 13.4% (inactive) |
| Cc1noc(C)c1C(=O)Nc1ccccn1 | -22.1% (inactive) |
| COCCn1c(-c2ccc(OC)c(OC)c2)nc2ccccc21 | -1.61% (inactive) |
| Cc1nc(C)c(C(=O)Nc2ccc(C)c(F)c2)o1 | -3.6% (inactive) |
| COc1ccc(-c2noc(COc3ccc(Cl)c(C)c3)n2)cc1 | 15.8% (inactive) |
| CCc1nnc(NC(=O)C2CCCN2S(=O)(=O)c2ccccc2)s1 (centres undefined) | -21% (inactive) |
| CC(=O)NC1CC2CCCC(C1)N2CC(=O)Nc1ccccc1 (centres undefined) | 6.86% (inactive) |
| COC(=O)C(C)Sc1nc2c(c(=O)n(C)c(=O)n2C)n1Cc1cccc(C)c1 (centres undefined) | 8.4% (inactive) |
| COc1ccccc1C(=O)n1nc(-c2ccccc2)nc1N | -5.43% (inactive) |
| CCCC1CC(C)(C(=O)Cn2[nH]c(=O)ccc2=O)OC1=O (centres undefined) | 19.6% (inactive) |
| O=C(CSc1nnc(-c2cccs2)n1-c1ccccc1)NCc1ccco1 | -20.9% (inactive) |
| CN(C)[C@@H]1C(=O)C(C(N)=O)=C(O)[C@@]2(O)C(=O)C3=C(O)c4c(O)ccc(Cl)c4[C@@H](O)[C@H]3C[C@@H]12 | 43.4% (active) |
| Cc1cc(C(=O)Nc2c(C)n(C)n(-c3ccccc3)c2=O)cs1 | -12.7% (inactive) |
| O=C(CS(=O)(=O)c1cn(Cc2ccc(Cl)cc2)c2ccccc12)N1CCOCC1 | -0.05% (inactive) |
| CCCCN(CC)CCCNC(=O)CS(=O)(=O)Cc1nc(-c2cccc(OC)c2)oc1C | 4.26% (inactive) |

| SMILES | inhibition |
| --- | --- |
| CCCOc1ccc(NC(=O)C2CCCNC2=O)cc1 (centres undefined) | -30.8% (inactive) |
| O=C(Cn1nnc(-c2ccc(CN3CCOCC3)cc2)n1)NC1CCCCC1 | -1.75% (inactive) |
| Cc1cc(C)c(C#N)c(SCc2[nH]nc3c2C(c2ccccc2)C(C#N)=C(N)O3)n1 (centres undefined) | -3.73% (inactive) |
| CCOC(=O)c1c(C)oc2ccc(OCC(=O)N(CC)CC)cc12 | -3.67% (inactive) |
| CCCCNC(=O)c1ccccc1NC(=O)c1ccccc1N(C)S(C)(=O)=O | -21% (inactive) |
| O=C(O)C1CC=C(Cl)CC1C(=O)NCc1ccccc1 (centres undefined) | -2.5% (inactive) |
| COC(=O)C(C)N(C#N)c1nc(C)nc(C)n1 (centres undefined) | -24.9% (inactive) |
| COc1ccc2c(CC(=O)Nc3nnc(C4CC4)s3)coc2c1 | -3.61% (inactive) |
| CC(Nc1nc(N2CCCC2)nc2ccccc12)c1ccccc1 (centres undefined) | -5.16% (inactive) |
| CCC1=C(C(=O)OC)C(c2cc(OC)ccc2OC)C(C#N)=C(N)O1 (centres undefined) | -1.96% (inactive) |
| Cc1cc(C(=O)NCCCc2ccccc2)no1 | -3.97% (inactive) |
| O=c1ccc2cc(S(=O)(=O)N3CCN(c4ccccc4)CC3)ccc2o1 | -12.1% (inactive) |
| Cc1onc(-c2ccccc2)c1C(=O)N1CCOCC1 | 16.2% (inactive) |
| CCOC(=O)COc1ccc(Cl)cc1C1NC(=O)NC(C)=C1C(C)=O (centres undefined) | -10.9% (inactive) |
| CCOC(=O)C1CCN(C(=O)Cn2cc(C#N)c3ccccc32)CC1 | 6.78% (inactive) |
| CCCCSc1nnc(-c2ccc(NC(=O)CC)cc2)n1C | -21.9% (inactive) |
| O=S(=O)(N1CCOCC1)N1CCN(c2ccccc2F)CC1 | -11.7% (inactive) |
| O=C(Cc1nn[nH]n1)NCCC1=CCCCC1 | 17.3% (inactive) |
| COc1ccccc1N1CCN(C(=O)c2cc(-c3ccc(Cl)c(Cl)c3)on2)CC1 | -2.37% (inactive) |
| CC(C)n1c(NCc2c[nH]c3ccccc23)nc2ccccc21 | 18.1% (inactive) |
| CCOC(=O)c1c(C)nc(-c2ccccc2)nc1NC(=O)C(C)C | -20.2% (inactive) |
| COc1cc(C2C(C#N)=C(C)NC3=C2C(=O)CC(C)(C)C3)ccc1O (centres undefined) | 5.23% (inactive) |
| CC(C)(C)C(=O)CCN1C(=O)C2(OCCO2)c2ccccc21 | 11.1% (inactive) |
| Cc1cccc(C(=O)Nc2ccc(CC(=O)O)cc2)c1 | -0.63% (inactive) |
| CC(C)NS(=O)(=O)c1ccc(OCC(=O)Nc2ccc3c(c2)OCCO3)cc1 | -17.1% (inactive) |

| SMILES | inhibition |
| --- | --- |
| O=C(CSc1nc2ccccc2o1)N1CCN(c2ccccc2)CC1 | -25.4% (inactive) |
| Cc1cc(NC(=O)CN2CCC(O)(c3cccc(F)c3)CC2)no1 | -0.42% (inactive) |
| CS(=O)(=O)N(Cc1nc2sc3c(c2c(=O)[nH]1)CCCC3)C1CCCCC1 | 9.07% (inactive) |
| Cn1nnnc1SCC(=O)N1CCN(C(c2ccccc2)c2ccccc2)CC1 | 4.16% (inactive) |
| Cc1ccc(-c2noc(CSc3nnc(-c4ccccc4)n3C)n2)cc1 | 13.8% (inactive) |
| C=CCn1c(SCc2nnc(-c3ccccc3)o2)nnc1C(O)c1ccccc1 (centres undefined) | -17.5% (inactive) |
| COc1ccc(C(=O)Nc2cccnc2)cc1C(=O)Nc1cccnc1 | 1.96% (inactive) |
| Cc1ccc(S(=O)(=O)N(C)CC(=O)NC2CCCC2)cc1 | -2.1% (inactive) |
| CCC(Oc1ccccc1)C(=O)NCc1cccnc1 (centres undefined) | -21.9% (inactive) |
| COCCn1c(C)cc(C(=O)CSc2ncnc3sc4c(c23)CCC4)c1C | 2.06% (inactive) |
| O=C(Nc1ccccc1N1CCCCC1)c1cccc(F)c1 | 0.18% (inactive) |
| COc1cccc(-c2nc(S(=O)(=O)c3ccccc3)c(N3CCOCC3)o2)c1 | 7.07% (inactive) |
| Cc1cc(Cl)c(S(=O)(=O)NCCC(=O)O)cc1OCC(N)=O | -0.81% (inactive) |
| CCOC(=O)N1CCC(O)(c2cc(C)c(C)cc2C)CC1 | 2.31% (inactive) |
| COC(=O)c1ccc(Oc2nc(Nc3ccc(F)cc3)nc(N3CCCC3)n2)cc1 | -16.9% (inactive) |
| CCCC(=O)Nc1ccc(C(=O)NCCCn2ccnc2)cc1 | -11.9% (inactive) |
| CCn1cc(NC(=O)Nc2ccc(OC)c(OC)c2)c(C(N)=O)n1 | -17.1% (inactive) |
| CCC(=O)Nc1nc(OC)cc(OC)n1 | -16.5% (inactive) |
| CC1=C(C(=O)Nc2ccccc2)C(c2cccs2)C(C#N)=C(SCC#N)N1 (centres undefined) | 7.71% (inactive) |
| Cc1cc(C)cc(N(C(C)C(=O)Nc2c(C)n(C)n(-c3ccccc3)c2=O)S(C)(=O)=O)c1 (centres undefined) | -10.4% (inactive) |
| COCCOC(=O)C1=C(C)NC(=O)CC1c1cc2c(cc1Br)OCO2 (centres undefined) | -1.9% (inactive) |
| CCS(=O)(=O)NCCc1ccc(OC)c(OC)c1 | -17.9% (inactive) |
| CCn1c(SCC(=O)Nc2nccs2)nnc1-c1ccncc1 | -9.46% (inactive) |
| CCCn1c(C(O)c2cc(OC)ccc2OC)nc2ccccc21 (centres undefined) | -24.6% (inactive) |
| CCOc1ccc(Cn2nnc(C(=O)Nc3ccc(OC)cc3OC)c2N)cc1 | 1.62% (inactive) |

| SMILES | inhibition |
| --- | --- |
| O=C(Nc1nn(Cc2ccccc2F)cc1Br)c1cccs1 | -14.1% (inactive) |
| CCOC(=O)CSc1nnc(-c2ccncc2)o1 | -0.95% (inactive) |
| COc1ccc(-c2cc3ccc(OCc4nn[nH]n4)cc3oc2=O)cc1 | -2.44% (inactive) |
| CC1CC(C)CN(CC(=O)Nc2ccc(S(N)(=O)=O)cc2)C1 (centres undefined) | 0.613% (inactive) |
| O=C(c1ccccc1-c1ccccc1)N1CCOCC1 | -14.8% (inactive) |
| Cc1cc(C)nc(SCc2nnc(SCC(=O)Nc3ncc(C)s3)n2Cc2ccco2)n1 | -3.82% (inactive) |
| O=C(O)[C@@H]1CCCN1c1ncnc2sc3c(c12)CCC3 | 5% (inactive) |
| Cc1ccc(-c2noc(-c3ccccc3C(=O)NCC3CCCO3)n2)cc1 (centres undefined) | 8.67% (inactive) |
| CSc1ccc(S(=O)(=O)Nc2cccc(F)c2)cc1 | -8.18% (inactive) |
| Cc1ccc(SCCN2C(=O)NC(C)(C)C2=O)cc1 | 4.35% (inactive) |
| Cc1cc(=O)n(C)c(=O)n1CCCNc1ccccc1 | 8.62% (inactive) |
| Nc1nc(SCCOc2ccccc2)n[nH]1 | 6.28% (inactive) |
| CC(C)COC(=O)C1C2C=CC3(CN(C(C)c4ccc(Br)cc4)C(=O)C13)O2 (centres undefined) | 15.3% (inactive) |
| COc1ccccc1NC1=NC2(CCCC2)N=C(N)N1 | 5.8% (inactive) |
| CC12CCC(C(=O)N3CCN(c4ncccn4)CC3)(c3nc4ccccc4nc31)C2(C)C (centres undefined) | -25.6% (inactive) |
| CCC(C)n1[nH]c(=O)c2c(C)cc(C)nc21 (centres undefined) | 5.71% (inactive) |
| Cc1cc(C)n(C(=O)c2ccc(S(=O)(=O)N3CCCC3)cc2)n1 | -20.2% (inactive) |
| CC1=C(C(=O)OC2CCCCC2)C(c2cccnc2)n2ncnc2N1 (centres undefined) | -3.82% (inactive) |
| CC1(C)CC(=O)C=C(NCc2ccncc2)C1 | -1.29% (inactive) |
| CC(=O)Nc1ccc(S(=O)(=O)Nc2nc3n(n2)C(c2ccccc2)CC(=O)N3)cc1 (centres undefined) | -1.04% (inactive) |
| CCOC(=O)N1CCN(CC(=O)c2c(C)[nH]c3ccccc23)CC1 | 8.75% (inactive) |
| CC(C)c1ccc(N2CC(C(=O)Nc3nccs3)CC2=O)cc1 (centres undefined) | 2.9% (inactive) |
| CC1(C)C(=O)Nc2ccccc2N1C(=O)COC(=O)Cn1cnc2ccccc2c1=O | -1.7% (inactive) |
| Cn1c(=O)[nH]c(=O)c2c1nc(N(CCO)Cc1ccccc1)n2Cc1ccccc1Cl | -2.48% (inactive) |
